# Source: ChEMBL document CHEMBL1129356, “Novel 3,7-diheterabicyclo[3.3.1]nonanes that possess predominant class III antiarrhythmic activity in 1-4 day post infarction dog models: X-ray diffraction analysis of 3-[4-(1H-imidazol-1-yl)benzoyl]-7-isopropyl-3,7-diazabicyclo[3.3.1]nona ne dihydroperchlorate” (1996)
# Activity calls are given as the source filed them.
# How the values were obtained:
# [1] = system: Canis familiaris; assay: (§1) Antiarrhythmic properties are compared to lidocaine(2) using doses(3 and 6 mg/kg) measures His-Purkinje conduction time(drug free); No effect; format: functional, organism-based; parameters: dose 6 mg/kg; conditions: Canis lupus familiaris; His-Purkinje system
# In short: (§2)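 Mongrel dogs (about 12–25 kg), 1–4 days after coronary occlusion infarction, under sodium pentobarbital (~30 mg/kg) with 12-lead ECG monitoring. Agents and lidocaine were given iv at 3 and 6 mg/kg. Programmed ventricular stimulation was applied at baseline, about 2–5 min after each dose, and at 30 min. SVT was defined as ≥250 beats/min lasting ≥30 s. Pre means drug-free; post means after dosing.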
# [2] = system: Canis familiaris; assay: (§3) Antiarrhythmic property A-V nodal conduction time(drug free) is compared to lidocaine(2) using doses(3 and 6 mg/kg); No effect; format: functional, organism-based; parameters: dose 6 mg/kg; conditions: Canis lupus familiaris; Heart; in short: as §2
# [3] = system: Canis familiaris; assay: (§4) Antiarrhythmic property A-V nodal conduction time(post drug) is compared to lidocaine(2) using dose (3 and 6 mg/kg); No effect; format: functional, organism-based; parameters: dose 6 mg/kg; conditions: Canis lupus familiaris; Heart; in short: as §2
# [4] = system: Canis familiaris; assay: (§5) Antiarrhythmic properties are compared to lidocaine(2) using doses(3 and 6 mg/kg). Time required for the ventricular myocardium to undergo depolarization and repolarization ((post drug); No effect; format: functional, organism-based; parameters: dose 6 mg/kg; conditions: Canis lupus familiaris; in short: as §2
# [5] = system: Canis familiaris; assay: (§6) Antiarrhythmic properties are compared to lidocaine(2) using doses(3 and 6 mg/kg). Time required for the ventricular myocardium to undergo depolarization and repolarization (drug free); No effect; format: functional, organism-based; parameters: dose 6 mg/kg; conditions: Canis lupus familiaris; in short: as §2
# [6] = system: Canis familiaris; assay: Antiarrhythmic properties are compared to lidocaine(2) using doses(3 and 6 mg/kg). Tested for time required for the ventricular myocardium to undergo depolarization and repolarization ((post drug); No effect; format: functional, organism-based; parameters: dose 6 mg/kg; conditions: Canis lupus familiaris; in short: as §2
# [7] = system: Canis familiaris; assay: Antiarrhythmic properties are compared to lidocaine(2) using doses(3 and 6 mg/kg).Tested for time required for the ventricular myocardium to undergo depolarization and repolarization (drug free); No effect; format: functional, organism-based; parameters: dose 6 mg/kg; conditions: Canis lupus familiaris; in short: as §2
# [8] = system: Canis familiaris; assay: as §1; format: functional, organism-based; parameters: dose 6 mg/kg; conditions: Canis lupus familiaris; His-Purkinje system; in short: as §2; remark: listed apart in the source
# [9] = system: Canis familiaris; assay: Antiarrhythmic properties are compared to lidocaine(2) using doses(3 and 6 mg/kg) measures His-Purkinje conduction time(post drug); No effect; format: functional, organism-based; parameters: dose 6 mg/kg; conditions: Canis lupus familiaris; His-Purkinje system; in short: as §2
# [10] = system: Canis familiaris; assay: Antiarrhythmic properties are compared to lidocaine(2) using doses(3 and 6 mg/kg) ventricular effective refractory period(post drug); No effect; format: functional, organism-based; parameters: dose 6 mg/kg; conditions: Canis lupus familiaris; Heart; in short: as §2
# [11] = system: Canis familiaris; assay: Antiarrhythmic properties are compared to lidocaine(2) using doses(3 and 6 mg/kg) ventricular effective refractory period(drug free); No effect; format: functional, organism-based; parameters: dose 6 mg/kg; conditions: Canis lupus familiaris; Heart; in short: as §2
# [12] = system: Canis familiaris; assay: Antiarrhythmic property A-V nodal conduction time(post drug) is compared to lidocaine(2) using doses(3 and 6 mg/kg); format: functional, Canis lupus familiaris, Heart; in short: as §2
# [13] = system: Canis familiaris; assay: Antiarrhythmic property is compared to lidocaine(2) using doses(3 and 6 mg/kg). Time required for the ventricular myocardium to undergo depolarization and repolarization ((post drug); format: functional, Canis lupus familiaris; in short: as §2
# [14] = system: Canis familiaris; assay: Antiarrhythmic property is compared to lidocaine(2) using doses(3 and 6 mg/kg). Time required for the ventricular myocardium to undergo depolarization and repolarization (drug free); format: functional, Canis lupus familiaris; in short: as §2
# [15] = system: Canis familiaris; assay: Tested for antiarrhythmic property by measuring ability to decrease heart rate(drug free) is compared to Lidocaine using doses (3 and 6 mg/kg).; format: functional, Canis lupus familiaris; in short: as §2
# [16] = system: Canis familiaris; assay: Tested for antiarrhythmic property by measuring ability to decrease heart rate(post drug) is compared to Lidocaine using doses(3 and 6 mg/kg).; format: functional, Canis lupus familiaris; in short: as §2
# [17] = system: Canis familiaris; assay: Antiarrhythmic property A-V nodal conduction time(drug free) is compared to lidocaine(2) using doses(3 and 6 mg/kg); format: functional, Canis lupus familiaris, Heart; in short: as §2
# [18] = system: Canis familiaris; assay: Tested for antiarrhythmic property by measuring ability to decrease Mean blood pressure (drug free) is compared to Lidocaine using doses(3 and 6 mg/kg).; format: functional, Canis lupus familiaris; in short: as §2
# [19] = system: Canis familiaris; assay: Tested for antiarrhythmic property by measuring ability to decrease Mean blood pressure(post drug) is compared to Lidocaine using doses(3 and 6 mg/kg); format: functional, Canis lupus familiaris; in short: as §2
# [20] = system: Canis familiaris; assay: Antiarrhythmic property ventricular effective refractory period(drug free) is compared to lidocaine(2) using doses(3 and 6 mg/kg); format: functional, Canis lupus familiaris, Heart; in short: as §2
# [21] = system: Canis familiaris; assay: Antiarrhythmic property ventricular effective refractory period(post drug) is compared to lidocaine(2) using doses(3 and 6 mg/kg); format: functional, Canis lupus familiaris, Heart; in short: as §2
# [22] = system: Canis familiaris; assay: Antiarrhythmic property His-Purkinje conduction time(drug free) is compared to lidocaine(2) using doses(3 and 6 mg/kg); format: functional, Canis lupus familiaris, His-Purkinje system; in short: as §2
# [23] = system: Canis familiaris; assay: Antiarrhythmic property His-Purkinje conduction time(post drug) is compared to lidocaine(2) using doses(3 and 6 mg/kg); format: functional, Canis lupus familiaris, His-Purkinje system; in short: as §2
# [24] = system: Canis familiaris; assay: Tested for antiarrhythmic property by measuring ability to decrease heart rate(drug free) is compared to Lidocaine using doses (3 and 6 mg/kg); No effect; format: functional, organism-based; parameters: dose 6 mg/kg; conditions: Canis lupus familiaris; in short: as §2
# [25] = system: Canis familiaris; assay: Tested for antiarrhythmic property by measuring ability to decrease heart rate(post drug) is compared to Lidocaine using doses(3 and 6 mg/kg); No effect; format: functional, organism-based; parameters: dose 6 mg/kg; conditions: Canis lupus familiaris; in short: as §2
# [26] = system: Canis familiaris; assay: Antiarrhythmic property A-V nodal conduction time(post drug) is compared to lidocaine(2) using doses(3 and 6 mg/kg); No effect; format: functional, organism-based; parameters: dose 6 mg/kg; conditions: Canis lupus familiaris; Heart; in short: as §2
# [27] = system: Canis familiaris; assay: (§7) Antiarrhythmic property is compared to lidocaine(2) using doses(3 and 6 mg/kg). Time required for the ventricular myocardium to undergo depolarization and repolarization ((post drug); No effect; format: functional, organism-based; parameters: dose 6 mg/kg; conditions: Canis lupus familiaris; in short: as §2
# [28] = system: Canis familiaris; assay: (§8) Antiarrhythmic property is compared to lidocaine(2) using doses(3 and 6 mg/kg). Time required for the ventricular myocardium to undergo depolarization and repolarization (drug free); No effect; format: functional, organism-based; parameters: dose 6 mg/kg; conditions: Canis lupus familiaris; in short: as §2
# [29] = system: Canis familiaris; assay: Antiarrhythmic property His-Purkinje conduction time(drug free) is compared to lidocaine(2) using doses(3 and 6 mg/kg); No effect; format: functional, organism-based; parameters: dose 6 mg/kg; conditions: Canis lupus familiaris; His-Purkinje system; in short: as §2
# [30] = system: Canis familiaris; assay: Antiarrhythmic property His-Purkinje conduction time(post drug) is compared to lidocaine(2) using doses(3 and 6 mg/kg); No effect; format: functional, organism-based; parameters: dose 6 mg/kg; conditions: Canis lupus familiaris; His-Purkinje system; in short: as §2
# [31] = system: Canis familiaris; assay: as §4; format: functional, organism-based; parameters: dose 6 mg/kg; conditions: Canis lupus familiaris; Heart; remark: listed apart in the source
# In short: (§9)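 Mongrel dogs (~12–25 kg), 1–4 days after coronary occlusion leaving a surviving epicardial rim, anesthetized with sodium pentobarbital (~30 mg/kg). 12-lead ECG monitored throughout. Agent given iv at 3 and 6 mg/kg. Parameters recorded before (drug free) and after dosing. Programmed electrical stimulation tested SVT inducibility (≥250 beats/min, ≥30 s) at baseline, ~2–5 min after each dose, and at 30 min.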
# [32] = system: Canis familiaris; assay: as §7; format: functional, organism-based; parameters: dose 6 mg/kg; conditions: Canis lupus familiaris; in short: as §9; remark: listed apart in the source
# [33] = system: Canis familiaris; assay: as §8; format: functional, organism-based; parameters: dose 6 mg/kg; conditions: Canis lupus familiaris; in short: as §9; remark: listed apart in the source
# [34] = system: Canis familiaris; assay: as §3; format: functional, organism-based; parameters: dose 6 mg/kg; conditions: Canis lupus familiaris; Heart; in short: as §9; remark: listed apart in the source
# [35] = system: Canis familiaris; assay: as §5; format: functional, organism-based; parameters: dose 6 mg/kg; conditions: Canis lupus familiaris; in short: as §9; remark: listed apart in the source
# [36] = system: Canis familiaris; assay: as §6; format: functional, organism-based; parameters: dose 6 mg/kg; conditions: Canis lupus familiaris; in short: as §9; remark: listed apart in the source
# [37] = system: Canis familiaris; assay: Antiarrhythmic property ventricular effective refractory period(drug free) is compared to lidocaine(2) using doses(3 and 6 mg/kg); No effect; format: functional, organism-based; parameters: dose 6 mg/kg; conditions: Canis lupus familiaris; Heart; in short: as §9
# [38] = system: Canis familiaris; assay: Antiarrhythmic property ventricular effective refractory period(post drug) is compared to lidocaine(2) using doses(3 and 6 mg/kg); No effect; format: functional, organism-based; parameters: dose 6 mg/kg; conditions: Canis lupus familiaris; Heart; in short: as §9
# [39] = system: Canis familiaris; assay: Tested for antiarrhythmic property by measuring ability to decrease Mean blood pressure (post drug) is compared to Lidocaine using doses(3 and 6 mg/kg); format: functional, Canis lupus familiaris; in short: as §2
# [40] = system: Canis familiaris; assay: Antiarrhythmic property Nonsustained ventricular tachycardia is compared to lidocaine(2) using dose of (3 and 6 mg/kg); format: functional, Canis lupus familiaris, Heart; in short: as §2
# [41] = system: Canis familiaris; assay: Antiarrhythmic property A-V nodal conduction time(post drug) is compared to lidocaine(2) using dose (3 and 6 mg/kg); format: functional, Canis lupus familiaris, Heart; in short: as §2
# [42] = system: Canis familiaris; assay: Tested for antiarrhythmic property by measuring ability to decrease heart rate (drug free) is compared to Lidocaine using doses (3 and 6 mg/kg).; format: functional, Canis lupus familiaris; in short: as §2
compound,measurement,setting,value
CC(C)N1CC2CC(CN(C(=O)c3ccc(NS(C)(=O)=O)cc3)C2)C1,HV interval,[1],inactive
same,AH interval,[2],inactive
same,NE,[2],inactive
same,AH interval,[3],inactive
same,OT,[4],inactive
same,OT,[5],inactive
same,OT interval,[6],inactive
same,OT interval,[7],inactive
same,HV interval,[8],inactive
same,HV interval,[9],inactive
same,VERP,[10],inactive
same,HV interval,[11],inactive
same,VERP,[11],inactive
CC(C)N1CC2CC(CN(C(=O)c3ccc(N)cc3)C2)C1.Cl.Cl,AH interval,[12],65 ms
same,QT,[13],220 ms
same,QT,[14],210 ms
same,HR,[15],130 beats min-1
same,HR,[16],115 beats min-1
same,AH interval,[17],55 ms
same,MBP,[18],100 mmHg
same,MBP,[19],77 mmHg
same,NSVT,[20],6 mg/kg
same,VERP,[21],220 ms
CC(C)N1CC2CC(CN(C(=O)c3ccc(-n4ccnc4)cc3)C2)C1,AH interval,[12],66 ms
same,QT,[13],288 ms
same,QT,[14],196 ms
same,HR,[15],148 beats min-1
same,HR,[16],110 beats min-1
same,AH interval,[17],57 ms
same,MBP,[18],94 mmHg
same,MBP,[19],84 mmHg
same,HV interval,[22],32 ms
same,HV interval,[23],37 ms
same,VERP,[20],144 ms
same,VERP,[21],187 ms
CCN(CC)CC(=O)Nc1c(C)cccc1C [LIDOCAINE],HR,[24],inactive
same,HR,[25],inactive
same,AH interval,[2],inactive
same,AH interval,[26],inactive
same,QT interval,[27],inactive
same,QT interval,[28],inactive
same,MBP,[18],105 mmHg
same,MBP,[19],84 mmHg
same,HV interval,[29],inactive
same,HV interval,[30],inactive
same,VERP,[20],142 ms
same,VERP,[21],167 ms
c1ccc(CN2CC3CSCC(C3)C2)cc1,AH interval,[31],inactive
same,QT,[32],inactive
same,QT,[33],inactive
same,AH interval,[34],inactive
same,QT,[35],inactive
same,QT,[36],inactive
same,VERP,[37],inactive
same,VERP,[38],inactive
CC(C)N1CC2CC(CN(C(=O)c3ccc(NS(C)(=O)=O)cc3)C2)C1.Cl,HR,[15],150 beats min-1
same,HR,[16],150 beats min-1
same,MBP,[18],95 mmHg
same,MBP,[39],95 mmHg
same,NSVT,[40],6 mg/kg
O=C(c1ccc(Cl)cc1)N1CC2CC(CN(CC3CC3)C2)C1,AH interval,[41],68 ms
same,QT,[13],250 ms
same,QT,[14],215 ms
same,HR,[42],125 beats min-1
same,HR,[16],105 beats min-1
same,AH interval,[17],60 ms
same,MBP,[18],88 mmHg
same,MBP,[39],98 mmHg
same,HV interval,[29],inactive
same,HV interval,[30],inactive
same,VERP,[20],170 ms
same,VERP,[40],220 ms
